From ChEMBL document CHEMBL3272259, “Nitroimidazoles with antibacterial activity against Neisseria gonorrhoeae” (1977)
Converted amounts (≈) assume the structure as drawn. The source made the active and inactive calls. The rule behind the calls is not given here.

How the values were obtained:
Clostridium perfringens = assay: Antibacterial activity against Clostridium perfringens ATCC 13124 after 24 hrs by ten-fold serial dilution method; assay type: functional; conditions: ATCC 13124, 24 h
Summary of the method: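 Grown in Fluid Thioglycollate Broth and incubated 24 h at 37 °C. Growth was checked by eye after incubation. MIC was taken as the lowest concentration, in μg/mL, that prevented visible growth.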

Bacteroides fragilis = assay: Antibacterial activity against Bacteroides fragilis ATCC 23745 after 24 hrs by ten-fold serial dilution method; assay type: functional; conditions: ATCC 23745, 24 h
Summary of the method: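 Grown in Fluid Thioglycollate Broth and incubated 24 h at 37 °C. Growth was read by eye, and the MIC (µg/mL) is the lowest concentration that prevented visible growth.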

Neisseria gonorrhoeae = assay: Antibacterial activity against Neisseria gonorrhoeae ATCC 19424 after 48 hrs by ten-fold serial dilution method; assay type: functional; conditions: ATCC 19424, 48 h
Summary of the method: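 Tested on chocolate agar made from GC agar base with hemoglobin and Supplement C, incubated 48 h at 37 °C. Plates were checked visually, and the MIC (µg/mL) is the lowest concentration with no visible growth.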

Trichomonas vaginalis = assay: Antibacterial activity against Trichomonas vaginalis ATCC 30001 after 48 hrs by ten-fold serial dilution method; assay type: functional; conditions: ATCC 30001, 48 h
Summary of the method: (§1)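 Trichomonads were cultured in Diamond medium with 5% serum and incubated 48 h at 37 °C. Cultures were examined microscopically for motile cells, and the MIC (µg/mL) is the lowest concentration giving no motile organisms.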

Tritrichomonas foetus = assay: Antibacterial activity against Tritrichomonas foetus 1002-96-27 after 48 hrs by ten-fold serial dilution method; assay type: functional; conditions: 1002-96-27, 48 h; summary of the method: as §1
Pentatrichomonas hominis = assay: Antibacterial activity against Pentatrichomonas hominis ATCC 30000 after 48 hrs by ten-fold serial dilution method; assay type: functional; conditions: ATCC 30000, 48 h; summary of the method: as §1
Candida albicans = assay: Antifungal activity against Candida albicans; assay type: functional, organism-based

Question: Which MIC (Clostridium perfringens) does the source give for `Cn1c([N+](=O)[O-])cnc1S(=O)(=O)CCCCC(=O)O` here?
Answer: Its MIC is greater than 100 µg/mL.

Question: What about the MIC (Bacteroides fragilis) of the same compound?
Answer: Its MIC is 100 µg/mL (≈ 343 µM).

Question: What about the MIC (Neisseria gonorrhoeae) of the same compound?
Answer: The MIC was 100 µg/mL (≈ 343 µM).

Question: And the MIC (Trichomonas vaginalis)?
Answer: Its MIC is 100 µg/mL (≈ 343 µM).

Question: What about the MIC (Tritrichomonas foetus) of the same compound?
Answer: The MIC was greater than 100 µg/mL.

Question: What about the MIC (Pentatrichomonas hominis) of the same compound?
Answer: The MIC was 100 µg/mL (≈ 343 µM).

Question: What about the Activity (Candida albicans) of the same compound?
Answer: Its Activity is “inactive”.

Question: What does the source list for `Cn1c([N+](=O)[O-])cnc1SCCCOc1ccc(C(=O)O)cc1`?
Answer: MIC (Clostridium perfringens): 10 µg/mL (≈ 29.6 µM); MIC (Bacteroides fragilis): 1 µg/mL (≈ 2.96 µM); MIC (Neisseria gonorrhoeae): 1 µg/mL (≈ 2.96 µM); MIC (Trichomonas vaginalis): 1 µg/mL (≈ 2.96 µM); MIC (Tritrichomonas foetus): 10 µg/mL (≈ 29.6 µM); MIC (Pentatrichomonas hominis): 1 µg/mL (≈ 2.96 µM); Activity (Candida albicans): inactive

Question: Which results are given for `Cc1ncc([N+](=O)[O-])n1CCO` [METRONIDAZOLE]?
Answer: MIC (Clostridium perfringens): 10 µg/mL (≈ 58.4 µM); MIC (Bacteroides fragilis): 1 µg/mL (≈ 5.84 µM); MIC (Neisseria gonorrhoeae): > 100 µg/mL; MIC (Trichomonas vaginalis): 10 µg/mL (≈ 58.4 µM); MIC (Tritrichomonas foetus): 1 µg/mL (≈ 5.84 µM); MIC (Pentatrichomonas hominis): 1 µg/mL (≈ 5.84 µM); Activity (Candida albicans): inactive

Question: Which results are given for `COC(=O)CCCCCCCCCC[S+]([O-])c1ncc([N+](=O)[O-])n1C` (stereo unspecified)?
Answer: MIC (Clostridium perfringens): > 100 µg/mL; MIC (Bacteroides fragilis): > 100 µg/mL; MIC (Neisseria gonorrhoeae): 100 µg/mL (≈ 268 µM); MIC (Trichomonas vaginalis): 100 µg/mL (≈ 268 µM); MIC (Tritrichomonas foetus): 100 µg/mL (≈ 268 µM); MIC (Pentatrichomonas hominis): 100 µg/mL (≈ 268 µM); Activity (Candida albicans): inactive

Question: How did the MIC (Clostridium perfringens) turn out when `Cn1ccnc1SCCOc1ccc(C#N)cc1` [listing 1 of 2 here] was run?
Answer: Its MIC is greater than 100 µg/mL.

Question: What about the MIC (Bacteroides fragilis) of the same compound?
Answer: Its MIC is greater than 100 µg/mL.

Question: What about the MIC (Neisseria gonorrhoeae) of the same compound?
Answer: The MIC was greater than 100 µg/mL.

Question: And the MIC (Trichomonas vaginalis)?
Answer: Its MIC is greater than 100 µg/mL.

Question: What about the MIC (Tritrichomonas foetus) of the same compound?
Answer: The MIC was greater than 100 µg/mL.

Question: What about the MIC (Pentatrichomonas hominis) of the same compound?
Answer: Its MIC is greater than 100 µg/mL.

Question: With `CCOC(=O)c1ccc(OCCCCSc2nccn2C)cc1` [listing 1 of 2 here] as the compound, how does the Activity (Candida albicans) read?
Answer: The Activity was “inactive”.

Question: How did the MIC (Clostridium perfringens) turn out when `Cn1c([N+](=O)[O-])cnc1[S+]([O-])CCCCCCCOc1ccccc1[N+](=O)[O-]` (stereo unspecified) was run?
Answer: Its MIC is greater than 100 µg/mL.

Question: What about the MIC (Bacteroides fragilis) of the same compound?
Answer: The MIC was 100 µg/mL (≈ 244 µM).

Question: What about the MIC (Neisseria gonorrhoeae) of the same compound?
Answer: Its MIC is greater than 100 µg/mL.

Question: And the MIC (Trichomonas vaginalis)?
Answer: The MIC was 100 µg/mL (≈ 244 µM).

Question: What about the MIC (Tritrichomonas foetus) of the same compound?
Answer: The MIC was 100 µg/mL (≈ 244 µM).

Question: And the MIC (Pentatrichomonas hominis)?
Answer: The MIC was 100 µg/mL (≈ 244 µM).

Question: What about the Activity (Candida albicans) of the same compound?
Answer: Its Activity is “inactive”.

Question: With `Br.Cn1ccnc1SCCCCOc1ccccc1` as the compound, how does the MIC (Clostridium perfringens) read?
Answer: Its MIC is greater than 100 µg/mL.

Question: And the MIC (Bacteroides fragilis)?
Answer: Its MIC is greater than 100 µg/mL.

Question: And the MIC (Neisseria gonorrhoeae)?
Answer: The MIC was 100 µg/mL.

Question: And the MIC (Trichomonas vaginalis)?
Answer: The MIC was greater than 100 µg/mL.

Question: What about the MIC (Tritrichomonas foetus) of the same compound?
Answer: Its MIC is greater than 100 µg/mL.

Question: And the MIC (Pentatrichomonas hominis)?
Answer: The MIC was greater than 100 µg/mL.

Question: What about the Activity (Candida albicans) of the same compound?
Answer: Its Activity is “inactive”.

Question: With `Cn1c([N+](=O)[O-])cnc1SCCCCCCCCCCCC(=O)O` as the compound, how does the MIC (Clostridium perfringens) read?
Answer: Its MIC is greater than 100 µg/mL.

Question: What about the MIC (Bacteroides fragilis) of the same compound?
Answer: The MIC was 100 µg/mL (≈ 280 µM).

Question: And the MIC (Neisseria gonorrhoeae)?
Answer: Its MIC is greater than 100 µg/mL.

Question: What about the MIC (Trichomonas vaginalis) of the same compound?
Answer: The MIC was 10 µg/mL (≈ 28 µM).

Question: And the MIC (Tritrichomonas foetus)?
Answer: The MIC was 10 µg/mL (≈ 28 µM).

Question: What about the MIC (Pentatrichomonas hominis) of the same compound?
Answer: The MIC was 10 µg/mL (≈ 28 µM).

Question: What about the Activity (Candida albicans) of the same compound?
Answer: Its Activity is “inactive”.

Question: Which MIC (Clostridium perfringens) does the source give for `Cn1c([N+](=O)[O-])cnc1SCCOc1ccc(Br)cc1` here?
Answer: Its MIC is greater than 100 µg/mL.

Question: What about the MIC (Bacteroides fragilis) of the same compound?
Answer: Its MIC is 100 µg/mL (≈ 279 µM).

Question: What about the MIC (Neisseria gonorrhoeae) of the same compound?
Answer: Its MIC is greater than 100 µg/mL.

Question: And the MIC (Trichomonas vaginalis)?
Answer: The MIC was 10 µg/mL (≈ 27.9 µM).

Question: And the MIC (Tritrichomonas foetus)?
Answer: The MIC was 10 µg/mL (≈ 27.9 µM).

Question: What about the MIC (Pentatrichomonas hominis) of the same compound?
Answer: Its MIC is 10 µg/mL (≈ 27.9 µM).

Question: What about the Activity (Candida albicans) of the same compound?
Answer: The Activity was “inactive”.

Question: Which MIC (Clostridium perfringens) does the source give for `Br.CCOC(=O)c1ccc(OCCCCSc2nccn2C)cc1` here?
Answer: Its MIC is greater than 100 µg/mL.

Question: And the MIC (Bacteroides fragilis)?
Answer: The MIC was greater than 100 µg/mL.

Question: What about the MIC (Neisseria gonorrhoeae) of the same compound?
Answer: The MIC was greater than 100 µg/mL.

Question: What about the MIC (Trichomonas vaginalis) of the same compound?
Answer: Its MIC is 100 µg/mL.

Question: And the MIC (Tritrichomonas foetus)?
Answer: The MIC was 100 µg/mL.

Question: What about the MIC (Pentatrichomonas hominis) of the same compound?
Answer: Its MIC is 100 µg/mL.

Question: With `Cn1ccnc1SCCOc1ccc(C#N)cc1` [listing 2 of 2 here] as the compound, how does the Activity (Candida albicans) read?
Answer: Its Activity is “inactive”.

Question: With `Cn1c([N+](=O)[O-])cnc1SCCOc1ccc(C(=O)O)cc1` as the compound, how does the Activity (Candida albicans) read?
Answer: The Activity was “inactive”.

Question: What does the source list for `Cn1c([N+](=O)[O-])cnc1SCCCCCCCCCCCCCCCC(=O)O`?
Answer: MIC (Clostridium perfringens): > 100 µg/mL; MIC (Bacteroides fragilis): > 100 µg/mL; MIC (Neisseria gonorrhoeae): > 100 µg/mL; MIC (Trichomonas vaginalis): 100 µg/mL (≈ 242 µM); MIC (Tritrichomonas foetus): 100 µg/mL (≈ 242 µM); MIC (Pentatrichomonas hominis): 100 µg/mL (≈ 242 µM); Activity (Candida albicans): inactive

Question: With `CCOC(=O)c1ccc(OCCCCCCSc2ncc([N+](=O)[O-])n2C)c([N+](=O)[O-])c1` as the compound, how does the MIC (Clostridium perfringens) read?
Answer: Its MIC is 100 µg/mL (≈ 221 µM).

Question: And the MIC (Bacteroides fragilis)?
Answer: Its MIC is 10 µg/mL (≈ 22.1 µM).

Question: And the MIC (Neisseria gonorrhoeae)?
Answer: The MIC was greater than 100 µg/mL.

Question: And the MIC (Trichomonas vaginalis)?
Answer: The MIC was 10 µg/mL (≈ 22.1 µM).

Question: And the MIC (Tritrichomonas foetus)?
Answer: Its MIC is 100 µg/mL (≈ 221 µM).

Question: And the MIC (Pentatrichomonas hominis)?
Answer: Its MIC is 10 µg/mL (≈ 22.1 µM).

Question: And the Activity (Candida albicans)?
Answer: Its Activity is “inactive”.

Question: For `CCOC(=O)c1ccc(OCCCCSc2nccn2C)cc1` [listing 2 of 2 here], which MIC (Clostridium perfringens) is on record?
Answer: Its MIC is greater than 100 µg/mL.

Question: What about the MIC (Bacteroides fragilis) of the same compound?
Answer: Its MIC is greater than 100 µg/mL.

Question: What about the MIC (Neisseria gonorrhoeae) of the same compound?
Answer: The MIC was greater than 100 µg/mL.

Question: And the MIC (Trichomonas vaginalis)?
Answer: The MIC was greater than 100 µg/mL.

Question: And the MIC (Tritrichomonas foetus)?
Answer: Its MIC is greater than 100 µg/mL.

Question: And the MIC (Pentatrichomonas hominis)?
Answer: Its MIC is greater than 100 µg/mL.
